Results on 6 compounds are retold here after PMC2791411 (Biochemistry, 2009).

Usually Ki stands for the equilibrium dissociation constant of an inhibitor or competing ligand from its target. A low value points to a stronger hold on the target.

Data set [1] concerns the target T1, hDAO (human diamine oxidase) (Homo sapiens, UniProt P19801).
T1 sequence (P19801 20-751): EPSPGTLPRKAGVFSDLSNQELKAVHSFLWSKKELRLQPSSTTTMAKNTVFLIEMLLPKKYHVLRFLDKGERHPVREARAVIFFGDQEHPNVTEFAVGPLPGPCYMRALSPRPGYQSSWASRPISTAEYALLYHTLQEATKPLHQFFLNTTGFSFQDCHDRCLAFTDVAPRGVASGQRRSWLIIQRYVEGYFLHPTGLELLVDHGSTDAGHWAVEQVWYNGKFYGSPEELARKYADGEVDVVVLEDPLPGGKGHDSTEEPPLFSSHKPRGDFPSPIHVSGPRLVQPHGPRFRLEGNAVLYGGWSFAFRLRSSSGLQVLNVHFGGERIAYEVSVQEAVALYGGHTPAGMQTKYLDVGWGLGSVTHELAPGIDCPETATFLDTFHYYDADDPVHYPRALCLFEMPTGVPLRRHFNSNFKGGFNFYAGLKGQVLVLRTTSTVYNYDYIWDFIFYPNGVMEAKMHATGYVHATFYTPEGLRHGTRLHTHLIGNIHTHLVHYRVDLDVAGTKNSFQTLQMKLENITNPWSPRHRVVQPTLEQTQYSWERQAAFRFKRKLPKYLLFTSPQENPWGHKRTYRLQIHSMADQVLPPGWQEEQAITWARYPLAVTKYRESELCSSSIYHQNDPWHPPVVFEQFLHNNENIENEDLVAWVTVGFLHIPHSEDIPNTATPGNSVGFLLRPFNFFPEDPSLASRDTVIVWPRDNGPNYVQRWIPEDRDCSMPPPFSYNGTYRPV
Briefly: Inhibition of hDAO putrescine oxidation. As to conditions: for Mode of Inhibition: hDAO, putrescine oxidation, global nonlinear regression. The data set is classed as biochemical.

The conditions of data set [2]: patients, intravenous treatment; ref [59], [73], [79]–[81]; cited from earlier work.
For data set [3] the following is noted: AIDS patients under pentamidine treatment; ref [72]–[78]; cited from earlier work.
For a further data set, the target named is T2, hVAP-1 (Homo sapiens, UniProt Q16853).
T2 sequence (Q16853 1-763): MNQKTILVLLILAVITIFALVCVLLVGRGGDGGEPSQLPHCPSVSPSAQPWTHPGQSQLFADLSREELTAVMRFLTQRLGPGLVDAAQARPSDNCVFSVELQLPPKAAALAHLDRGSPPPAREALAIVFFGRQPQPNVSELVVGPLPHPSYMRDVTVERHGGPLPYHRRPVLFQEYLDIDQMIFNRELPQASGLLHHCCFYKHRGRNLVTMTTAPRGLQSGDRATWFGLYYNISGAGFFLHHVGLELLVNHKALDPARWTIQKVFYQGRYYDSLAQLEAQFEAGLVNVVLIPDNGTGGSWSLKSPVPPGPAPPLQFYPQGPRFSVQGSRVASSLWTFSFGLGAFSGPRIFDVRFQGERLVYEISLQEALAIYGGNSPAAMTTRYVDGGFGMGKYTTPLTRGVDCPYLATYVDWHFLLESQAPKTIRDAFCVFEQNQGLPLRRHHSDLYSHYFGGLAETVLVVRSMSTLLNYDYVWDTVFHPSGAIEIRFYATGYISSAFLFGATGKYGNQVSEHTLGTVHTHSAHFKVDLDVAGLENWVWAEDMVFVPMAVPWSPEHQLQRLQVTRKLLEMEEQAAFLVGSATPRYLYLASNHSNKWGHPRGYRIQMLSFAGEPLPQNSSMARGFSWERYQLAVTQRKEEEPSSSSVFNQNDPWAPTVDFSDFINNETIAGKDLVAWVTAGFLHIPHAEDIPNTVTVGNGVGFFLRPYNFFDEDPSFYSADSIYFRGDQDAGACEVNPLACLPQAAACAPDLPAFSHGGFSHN
The experiment in a line: Inhibition of hVAP-1 amine oxidase activity. Format: biochemical. The conditions noted are these: for Mode of Inhibition: hVAP-1. The procedure, abridged:
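Purified human VAP-1 was supplied as a gift. Activity was followed as benzaldehyde production at 250 nm over 5 min (ε 12,800 M⁻¹cm⁻¹) in 100 mM potassium phosphate, pH 7.2, at 37 °C, with and without test compound. Ki and mode came from global nonlinear regression, choosing the best-fitting competitive, uncompetitive, noncompetitive or mixed model.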

Take `N=C(N)c1ccc(N=NNc2ccc(C(=N)N)cc2)cc1` [Berenil, 1,3-bis(4’-amidinophenyl)triazene]: in data set [1], the “inhibition of hDAO, in words” value is recorded as “very potent inhibitors” and the “Mode of Inhibition” value is recorded as “Mixed”. Further, the “Mode of Inhibition” value in data set [1] (listed as berenil) is recorded as “mixed type/partial competitive inhibition”.
Take `CN/C(=N/CCSCc1nc[nH]c1C)NC#N` [Cimetidine]: in data set [1], the Ki turned out to be 90 ± 14 µM and the “Mode of Inhibition” value is on record as “Mixed”.
Consider `Clc1cccc(Cl)c1N=C1NCCN1` [Clonidine], for which, in data set [1], affinity was put at a Ki of 100 ± 8 µM; the “inhibition of hDAO, in words” value was “weak inhibitor”; the “Mode of Inhibition” value is recorded as “Mixed”.
Take `NNC(=O)c1ccncc1` [Isoniazid]: in data set [1], the affinity corresponds to a Ki of 970 ± 50 µM and the “Mode of Inhibition” value is “purely noncompetitive”.
`N=C(N)c1ccc(OCCCCCOc2ccc(C(=N)N)cc2)cc1` [Pentamidine, 1,5-bis(4-amidinophenoxy)pentane]: in data set [2], the “Plasma concentration, lower end of range” value is recorded as 25 ng/mL; the “Plasma concentration, lower end of range (molar)” value is 43 nM; the “Plasma concentration, upper end of range” value is 1.4 g/mL; the “Plasma concentration, upper end of range (molar)” value is 2300 nM. In addition, the “AIDS patients with adverse side effects” value in data set [3] is given as “at least 70%”. At hVAP-1, affinity was put at a Ki of 1.1 ± 0.04 µM and the “Mode of Inhibition” value is on record as “Noncompetitive”. Moreover, on hVAP-1 (listed as pentamidine), the “Mode of Inhibition” value was “purely noncompetitive”. In addition, in data set [1], the “inhibition of hDAO, in words” value was “very potent inhibitors” and the “Mode of Inhibition” value is reported as “mixed type/partial competitive inhibition”.
Take `NCCCCN` [putrescine, 1,4-diaminobutane]: the Ki in data set [1] is 2270 ± 140 µM.
